Experimental data published in ChEMBL document CHEMBL1131427, “Synthesis of imidazo[1,2-a]pyridines as antiviral agents” (J Med Chem, 1998).
Converted amounts (≈) assume the structure as drawn.

Key:
HEL [1] = test: Inhibition of cell proliferation expressed as CC50; type: functional, Homo sapiens
Human alphaherpesvirus 3 [2] = test: Anti-VZV activity against 07/1 TK- in HEL cells; type: functional, organism-based; conditions: Human alphaherpesvirus 3, HEL
Human alphaherpesvirus 3 [3] = test: Anti-VZV activity against OKA strain TK+ in HEL cells; type: functional, organism-based; conditions: Human alphaherpesvirus 3, oka
Human alphaherpesvirus 3 [4] = test: Anti-VZV activity against YS TK+ in HEL cells; type: functional, organism-based; conditions: Human alphaherpesvirus 3, HEL
Human alphaherpesvirus 3 [5] = test: Anti-VZV activity against YS/R TK- in HEL cells; type: functional, organism-based; conditions: Human alphaherpesvirus 3, ys-r
Human betaherpesvirus 5 = test: Anti CMV (Cytomegalovirus- virus) activity against AD-169 strain in HEL cells; type: functional, organism-based; conditions: Human betaherpesvirus 5, HEL
Outline: (§1)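 Run in human embryonic lung (HEL) cells. The value is the 50% virus-inhibitory concentration, given in µg/mL.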

Cytomegalovirus = test: Anti CMV (Cytomegalovirus- virus) activity against Davis strain in HEL cells; type: functional, organism-based; conditions: Human betaherpesvirus 5, HEL; outline: as §1
[6] = Ratio of Cytotoxicity concentration to that of virus-inhibitory concentration.; type: functional
Outline: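 Selectivity index is the 50% cytotoxic concentration in HEL cells divided by the 50% inhibitory concentration against CMV strain AD-169 in HEL cells.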

HEL [7] = test: The compound was tested for inhibition of cell proliferation in Human Embryonic Lung (HEL) Cells.; type: functional
HEL [8] = test: The compound was tested for Anti-VZV activity against 07/1 strain TK- in HEL cells; type: functional, cell-based; conditions: Homo sapiens; outline: as §1
HEL [9] = test: The compound was tested for Anti-VZV activity against YS strain TK+ in HEL cells; type: functional, cell-based; conditions: Homo sapiens; outline: as §1
HEL [10] = test: The compound was tested for Anti-VZV activity against YS/R strain TK- in HEL cells; type: functional, cell-based; conditions: Homo sapiens; outline: as §1
[11] = Ratio of 50% cytotoxic concentration to 50% virus-inhibitory concentration [the latter based on the 50% inhibitory concentration for CMV (AD-169 strain); type: functional

SMILES | CC (HEL [1]) [µg/mL] | IC50 (Human alphaherpesvirus 3 [2]) [µg/mL] | IC50 (Human alphaherpesvirus 3 [3]) [µg/mL] | IC50 (Human alphaherpesvirus 3 [4]) [µg/mL] | IC50 (Human alphaherpesvirus 3 [5]) [µg/mL] | IC50 (Human betaherpesvirus 5) [µg/mL] | IC50 (Cytomegalovirus) [µg/mL] | Selectivity index [6] | CC50 (HEL [7]) [µg/mL] | IC50 (HEL [8]) [µg/mL] | IC50 (HEL [9]) [µg/mL] | IC50 (HEL [10]) [µg/mL] | Selectivity index [11]
Cc1ccc2ncc(CSCc3ccccc3)n2c1 | 23 | 2.58 (≈ 9.61 µM) | 0.74 (≈ 2.76 µM) | 6.4 (≈ 23.8 µM) | 1.2 (≈ 4.47 µM) | 0.3 (≈ 1.12 µM) | 0.5 (≈ 1.86 µM) | 77 | – | – | – | – | –
Cc1ccn2c(CSCc3ccccc3)c(-c3ccccc3)nc2c1 | >50 | > 50 | > 20 | > 20 | > 50 | > 20 | > 20 | – | – | – | – | – | –
Cc1ccc(C)n2c(CSCc3ccccc3)cnc12 | 3 | > 2 | > 2 | > 2 | > 2 | 1.2 (≈ 4.25 µM) | > 2 | 2.5 | – | – | – | – | –
Nc1nc2c(ncn2COC(CO)CO)c(=O)[nH]1 [GANCICLOVIR] | >100 | – | – | – | – | 0.5 (≈ 1.96 µM) | 0.5 (≈ 1.96 µM) | – | – | – | – | – | –
Cc1ccn2c(CSCCc3ccccc3)cnc2c1 | >50 | 0.95 (≈ 3.36 µM) | 0.2 (≈ 0.708 µM) | 0.5 (≈ 1.77 µM) | 0.66 (≈ 2.34 µM) | 0.33 (≈ 1.17 µM) | 0.35 (≈ 1.24 µM) | >151 | – | – | – | – | –
Cc1cc(Br)cn2c(CSCc3ccccc3)cnc12 | >50 | 1.4 (≈ 4.03 µM) | 5.5 (≈ 15.8 µM) | 7 (≈ 20.2 µM) | 0.86 (≈ 2.48 µM) | 0.12 (≈ 0.346 µM) | 0.12 (≈ 0.346 µM) | >417 | – | – | – | – | –
Cc1ccn2c(CSCc3ccccc3)cnc2c1 | 45 | – | 15 (≈ 55.9 µM) | 17 (≈ 63.3 µM) | 10 (≈ 37.3 µM) | 3.5 (≈ 13 µM) | 3.5 (≈ 13 µM) | 13 | – | – | – | – | –
Cc1cccn2c(CSCc3ccccc3)c(-c3ccccc3)nc12 | 13 | > 2 | > 2 | > 2 | 2 (≈ 5.81 µM) | 1.2 (≈ 3.48 µM) | > 2 | 11 | – | – | – | – | –
Nc1nc2c(ncn2COCCO)c(=O)[nH]1 [ACYCLOVIR] | >100 | – | – | – | – | – | – | – | – | – | – | – | –
Cc1ccn2c(CSCc3ccc(Cl)cc3)cnc2c1 | 19 | > 5 | 2 (≈ 6.6 µM) | > 5 | > 5 | 1.2 (≈ 3.96 µM) | 1.6 (≈ 5.28 µM) | 16 | – | – | – | – | –
Cc1cccn2c(CSCc3ccccc3)cnc12 | 8 | 0.4 (≈ 1.49 µM) | 0.9 (≈ 3.35 µM) | 0.3 (≈ 1.12 µM) | > 1 | 0.2 (≈ 0.745 µM) | 0.2 (≈ 0.745 µM) | 40 | – | – | – | – | –
Cc1ccn2c(CSCC(F)(F)F)cnc2c1 | – | – | > 50 | – | – | 40 (≈ 154 µM) | 42 (≈ 161 µM) | – | > 50 | > 50 | > 50 | > 50 | >1.2
Cc1nc2ccccn2c1CSCc1ccccc1 | 33 | 0.5 (≈ 1.86 µM) | 0.37 (≈ 1.38 µM) | 0.23 (≈ 0.857 µM) | 0.28 (≈ 1.04 µM) | 0.12 (≈ 0.447 µM) | 0.13 (≈ 0.484 µM) | 275 | – | – | – | – | –
O=c1[nH]c(=O)n([C@H]2C[C@H](O)[C@@H](CO)O2)cc1/C=C/Br [BRIVUDINE] | >50 | > 50 | 0.0009 (≈ 0.0027 µM) | 0.002 (≈ 0.006 µM) | > 20 | – | – | – | – | – | – | – | –
Cc1ccn2c(CSCc3ccccc3)c(C)nc2c1 | >50 | 14.1 (≈ 49.9 µM) | 10.5 (≈ 37.2 µM) | > 5 | 10 (≈ 35.4 µM) | 3.4 (≈ 12 µM) | 3.5 (≈ 12.4 µM) | >15 | – | – | – | – | –
Cc1ccn2c(CSCc3ccccc3Cl)cnc2c1 | 18 | > 5 | 1.8 (≈ 5.94 µM) | > 5 | > 5 | 0.5 (≈ 1.65 µM) | 0.7 (≈ 2.31 µM) | 36 | – | – | – | – | –
Cc1c(Br)cc(Br)c2ncc(CSCc3ccccc3)n12 | >50 | > 50 | > 50 | > 50 | > 20 | > 50 | > 50 | – | – | – | – | – | –
Cc1cc(Br)c2ncc(CSCc3ccccc3)n2c1 | >50 | 9 (≈ 25.9 µM) | 31 (≈ 89.3 µM) | > 50 | 4 (≈ 11.5 µM) | 1.1 (≈ 3.17 µM) | 1.1 (≈ 3.17 µM) | >45 | – | – | – | – | –
FC(F)(F)c1cc(Cl)c2ncc(CSCc3ccccc3)n2c1 | 40 | > 5 | 6.6 (≈ 18.5 µM) | 8.8 (≈ 24.7 µM) | 9.8 (≈ 27.5 µM) | > 5 | > 5 | <8 | – | – | – | – | –
